Source: ChEMBL document CHEMBL4354865 (J Med Chem, 2020)
Values belong to the compound of their own block, whether it stands above or below them. The source made the active and inactive calls. The rule behind the calls is not given here.

Tests used:
[1] = Cytotoxicity against human A375 cells assessed as cell viability at 1 uM measured after 48 hrs by MTT assay relative to control; type: cell-based, A-375; settings: read-out: Activity
Summary of the method: (§1)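 A375 cells, unstimulated or stimulated with recombinant human IFN-γ, were left untreated or treated with 1 µM compound for 48 h. L-Kyn was measured by HPLC and cell viability was assessed.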

[2] = molecular target: T1, Indoleamine 2,3-dioxygenase 1 (Homo sapiens, UniProt P14902); assay: Inhibition of IDO1 in IFNgamma-stimulated human A375 cells assessed as reduction in L-Kyn level at 1 uM measured after 48 hrs by HPLC analysis relative to control; summary of the method: as §1
Target sequence in this assay (P14902 whole entry, looked up): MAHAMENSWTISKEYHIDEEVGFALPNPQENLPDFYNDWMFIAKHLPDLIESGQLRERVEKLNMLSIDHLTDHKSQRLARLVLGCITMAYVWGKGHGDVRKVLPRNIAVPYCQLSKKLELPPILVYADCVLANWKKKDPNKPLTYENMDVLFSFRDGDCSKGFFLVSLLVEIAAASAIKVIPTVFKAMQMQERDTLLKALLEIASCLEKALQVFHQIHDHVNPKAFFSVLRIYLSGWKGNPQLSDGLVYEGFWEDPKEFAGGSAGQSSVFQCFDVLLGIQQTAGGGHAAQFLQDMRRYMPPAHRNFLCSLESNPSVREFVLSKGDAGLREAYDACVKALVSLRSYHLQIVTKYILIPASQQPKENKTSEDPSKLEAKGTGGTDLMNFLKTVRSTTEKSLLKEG

[3] = molecular target: T1, Indoleamine 2,3-dioxygenase 1; assay: Inhibition of IDO1 in IFNgamma-stimulated human A375 cells assessed as reduction in L-Kyn level measured after 48 hrs by HPLC analysis
Target sequence in this assay (P14902 whole entry): as the sequence (P14902 whole entry, looked up) above

[4] = Drug metabolism in CD-1 mouse liver microsomes assessed as oxidative N-dealkylation at 50 uM measured after 1 hr by LC-HRMS analysis; type: ADME, Microsome
[5] = Metabolic stability in CD-1 mouse liver microsomes assessed as parent compound remaining at 50 uM measured after 1 hr in presence of NADPH by UV-LC/MS analysis
[6] = molecular target: T1, Indoleamine 2,3-dioxygenase 1; assay: Inhibition of IDO1 in IFNgamma-stimulated human DAN-G cells assessed as reduction in L-Kyn level measured after 48 hrs by HPLC analysis; type: cell-based
Target sequence in this assay (P14902 whole entry): as the sequence (P14902 whole entry, looked up) above

[7] = molecular target: T1, Indoleamine 2,3-dioxygenase 1; assay: Inhibition of IDO1 in IFNgamma-stimulated human MCF7 cells assessed as reduction in L-Kyn level measured after 48 hrs by HPLC analysis; type: cell-based
Target sequence in this assay (P14902 whole entry): as the sequence (P14902 whole entry, looked up) above

[8] = Inhibition of CYP450 in rat liver microsomes assessed as reduction in aminopyrine N-demethylase activity preincubated for 3 mins followed by NADPH addition and measured after 15 mins by iodometric titration method; type: ADME
Summary of the method: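 CYP inhibition read by aminopyrine N-demethylase activity, with IC50 determined from concentration–response curves. Ketoconazole (CYP3A inhibitor) served as reference.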

[9] = Drug metabolism in CD-1 mouse liver microsomes assessed as benzimidazole oxidation at 50 uM measured after 1 hr by LC-HRMS analysis; type: ADME, Microsome
[10] = molecular target: Indoleamine 2,3-dioxygenase 1 (Mus musculus, UniProt P28776); assay: Inhibition of mouse IDO1 transfected in P815 cells assessed as reduction in L-Kyn level measured after 16 hrs by HPLC analysis; type: cell-based
Chain of Indoleamine 2,3-dioxygenase 1 (Mus musculus, UniProt P28776) (P28776 whole entry): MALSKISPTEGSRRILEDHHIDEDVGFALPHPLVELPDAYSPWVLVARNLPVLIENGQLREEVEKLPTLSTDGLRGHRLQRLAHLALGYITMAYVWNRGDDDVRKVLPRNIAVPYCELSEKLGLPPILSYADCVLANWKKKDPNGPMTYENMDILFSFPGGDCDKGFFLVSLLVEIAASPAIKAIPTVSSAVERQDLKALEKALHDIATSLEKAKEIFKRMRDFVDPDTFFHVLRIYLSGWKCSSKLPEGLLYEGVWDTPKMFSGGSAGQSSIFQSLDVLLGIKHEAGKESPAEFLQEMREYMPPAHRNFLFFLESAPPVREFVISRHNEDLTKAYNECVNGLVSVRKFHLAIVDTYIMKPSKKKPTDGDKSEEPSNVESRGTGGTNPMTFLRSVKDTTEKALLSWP
Summary of the method: (§2)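 P815 mastocytoma cells stably expressing mouse IDO1 (P1.IDO1) or TDO (P1.TDO) were treated with serial dilutions for 16 h. L-Kyn secreted into the culture supernatant was quantified by HPLC, and an IC50 was determined in each line.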

[11] = molecular target: Tryptophan 2,3-dioxygenase (Mus musculus, UniProt P48776); assay: Inhibition of mouse TDO transfected in P815 cells assessed as reduction in L-Kyn level measured after 16 hrs by HPLC analysis; type: cell-based; summary of the method: as §2
Chain of Tryptophan 2,3-dioxygenase (P48776 whole entry): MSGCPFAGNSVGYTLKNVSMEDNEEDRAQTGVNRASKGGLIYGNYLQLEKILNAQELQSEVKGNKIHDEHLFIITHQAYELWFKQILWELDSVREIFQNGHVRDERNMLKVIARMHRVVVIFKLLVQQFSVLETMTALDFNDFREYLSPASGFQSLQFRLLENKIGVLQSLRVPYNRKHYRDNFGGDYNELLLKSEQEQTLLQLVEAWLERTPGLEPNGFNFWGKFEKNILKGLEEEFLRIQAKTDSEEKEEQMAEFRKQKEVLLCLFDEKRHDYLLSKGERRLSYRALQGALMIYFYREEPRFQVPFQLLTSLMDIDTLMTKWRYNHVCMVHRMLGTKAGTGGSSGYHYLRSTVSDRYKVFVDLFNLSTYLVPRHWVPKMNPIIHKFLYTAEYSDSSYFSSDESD

[12] = Metabolic stability in CD-1 mouse liver microsomes assessed as parent compound remaining at 50 uM measured after 1 hr in presence of NADPH generating system by UV-LC/MS analysis; type: ADME, Microsome; settings: read-out: Stability
Summary of the method: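 Mouse liver microsomes activated with NADPH. Residual parent compound was measured after 1 h incubation.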

Mus musculus [13] = assay: In vivo inhibition of IDO1 in BALB/c mouse assessed as reduction in L-kyn level at 10 mg/kg, iv measured after 8 hrs by LC-HRMS analysis; type: functional, organism-based
Summary of the method: (§3)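 After a single 10 mg/kg i.v. dose in mice, plasma L-Kyn was measured at 0, 2, 5, 15 and 30 min and at 8 h post-injection, and compared with basal level.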

Mus musculus [14] = assay: In vivo inhibition of IDO1 in BALB/c mouse assessed as reduction in L-kyn level at 10 mg/kg, iv measured up to 30 mins by LC-HRMS analysis; type: functional, organism-based; summary of the method: as §3
Monocyte [15] = assay: Cytotoxicity against PDAC patient derived monocytes assessed as reduction in cell viability at 30 uM measured after 24 hrs by Annexin-V APC/7-AAD staining based flow cytometric analysis; settings: human
Summary of the method: (§4)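 Monocytes from healthy donors (n=3) and from PDAC patients (n=3) were treated for 24 h, with DMSO as control. Viability was normalized to untreated cells. Healthy-donor cells received a range of concentrations; PDAC cells received 30 µM.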

[16] = molecular target: T1, Indoleamine 2,3-dioxygenase 1; assay: Inhibition of IDO1 in IFNgamma-stimulated human LXF-289 cells assessed as reduction in L-Kyn level measured after 48 hrs by HPLC analysis
Target sequence in this assay (P14902 whole entry): as the sequence (P14902 whole entry, looked up) above

[17] = molecular target: T1, Indoleamine 2,3-dioxygenase 1; assay: Inhibition of IDO1 in IFNgamma-stimulated human HepG2 cells assessed as reduction in L-Kyn level measured after 48 hrs by HPLC analysis; type: cell-based
Target sequence in this assay (P14902 whole entry): as the sequence (P14902 whole entry, looked up) above

[18] = molecular target: T1, Indoleamine 2,3-dioxygenase 1; assay: Selectivity ratio of IC50 for IDO1 in IFNgamma-stimulated human DAN-G cells to IC50 for IDO1 in IFNgamma-stimulated human LXF-289 cells
Target sequence in this assay (P14902 whole entry, looked up): as above

[19] = molecular target: T1, Indoleamine 2,3-dioxygenase 1; assay: Binding affinity to NT650-NHS fluorophore-labeled recombinant human N-terminal His-tagged IDO1 expressed in Escherichia coli measured after 10 mins by microscale thermophoresis assay
Target sequence in this assay (P14902 whole entry): as the sequence (P14902 whole entry, looked up) above

Monocyte [20] = assay: Effect on anti-CD3/anti-CD28-stimulated CD3+T cell proliferation in PDAC patient derived non-suppressive monocytes co-cultured with human PBMC at 30 uM preincubated for 4 days followed by co-culturing of monocytes and measured after 24 hrs by flow cytometric analysis; type: cell-based
Summary of the method: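 PDAC patient monocytes (suppressive or non-suppressive) were pre-treated with 30 µM compound or DMSO, then co-cultured for 4 days with Cell Trace-labelled activated CD3+ T cells. T-cell proliferation was read from proliferation peaks and normalized to activated T cells cultured without myeloid cells. Data are mean ± SEM; Mann-Whitney test.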

[21] = molecular target: T1, Indoleamine 2,3-dioxygenase 1; assay: Selectivity ratio of IC50 for IDO1 in IFNgamma-stimulated human DAN-G cells to IC50 for IDO1 in IFNgamma-stimulated human HepG2 cells
Target sequence in this assay (P14902 whole entry, looked up): as above

[22] = molecular target: T1, Indoleamine 2,3-dioxygenase 1; assay: Selectivity ratio of IC50 for IDO1 in IFNgamma-stimulated human DAN-G cells to IC50 for IDO1 in IFNgamma-stimulated human HeLa cells
Target sequence in this assay (P14902 whole entry, looked up): as above

Monocyte [23] = assay: Cytotoxicity against human monocytes assessed as reduction in cell viability at 30 uM measured after 24 hrs by Annexin-V APC/7-AAD staining based flow cytometric analysis; summary of the method: as §4
[24] = molecular target: T1, Indoleamine 2,3-dioxygenase 1; assay: Inhibition of IDO1 in PDAC patient derived suppressive monocytes co-cultured with human PBMC assessed as reduction in anti-CD3/anti-CD28-stimulated CD3+T cell proliferation at 30 uM preincubated for 4 days followed by co-culturing of monocytes and measured after 24 hrs by flow cytometric analysis
Target sequence in this assay (P14902 whole entry, looked up): as above

[25] = molecular target: T1, Indoleamine 2,3-dioxygenase 1; assay: Selectivity ratio of IC50 for IDO1 in IFNgamma-stimulated human DAN-G cells to IC50 for IDO1 in IFNgamma-stimulated human MCF7 cells
Target sequence in this assay (P14902 whole entry, looked up): as above

[26] = molecular target: T1, Indoleamine 2,3-dioxygenase 1; assay: Inhibition of IDO1 in IFNgamma-stimulated human A375 cells assessed as reduction in L-Kyn level at 10 uM measured after 48 hrs by HPLC analysis relative to control
Summary of the method: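 Screen in melanoma A375 cells, which express IDO1 when treated with recombinant human IFN-γ. Cells were left untreated or given 10 µM compound for 48 h. L-Kyn was then measured. Cell viability was also checked.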

[27] = molecular target: T1, Indoleamine 2,3-dioxygenase 1; assay: Inhibition of IDO1 in IFNgamma-stimulated human HeLa cells assessed as reduction in L-Kyn level measured after 48 hrs by HPLC analysis; type: cell-based
[28] = molecular target: T1, Indoleamine 2,3-dioxygenase 1; assay: Selectivity ratio of IC50 for IDO1 in IFNgamma-stimulated human DAN-G cells to IC50 for IDO1 in IFNgamma-stimulated human A375 cells
[29] = Inhibition of CYP3A in rat liver microsomes assessed as reduction in aminopyrine N-demethylase activity preincubated for 3 mins followed by NADPH addition and measured after 15 mins by iodometric titration method; type: ADME
Summary of the method: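 IC50 derived by fitting concentration–response curves for inhibition of aminopyrine N-demethylase activity, with ketoconazole run as the reference CYP3A inhibitor.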

SMILES: O=C(NCc1cccc(Cn2ccc3ccccc32)c1)c1cc(Br)c[nH]1
viability at 48 h, 1 µM [1]: 100%
inhibition [2]: 0%

SMILES: O=C(OCc1cccc(Cn2cnc3ccccc32)c1)c1cc(Br)c[nH]1
viability at 48 h, 1 µM [1]: 100%
inhibition [2]: 0%

SMILES: O=C(NCc1cccc(Cn2cnc3ccccc32)c1)c1cc2ccccc2s1
viability at 48 h, 1 µM [1]: 88%
inhibition [2]: 77%

SMILES: O=C(NCc1cccc(Cn2cnc3ccccc32)c1)c1ccc(C(F)(F)F)cc1
viability at 48 h, 1 µM [1]: 97%
inhibition [2]: 81%

SMILES: Cc1ccc2[nH]c(C(=O)NCc3cccc(Cn4cnc5ccccc54)c3)cc2c1
viability at 48 h, 1 µM [1]: 99%
inhibition [2]: 90%
IC50 [3]: 636 nM

SMILES: CC(=O)N1CCN(c2ccc(OCC3COC(Cn4ccnc4)(c4ccc(Cl)cc4Cl)O3)cc2)CC1 (centres undefined) [KETOCONAZOLE]
IC50 [29]: 6400 nM

Now from value to compound, other results behind:

inhibition [2]: 91%
IC50 [3]: 413 nM
SMILES: O=C(NCc1cccc(Cn2cnc3ccccc32)c1)c1cc2ccccc2o1
viability at 48 h, 1 µM [1]: 100%

inhibition [2]: 44%
SMILES: Cc1cc(C(=O)NCc2cccc(Cn3cnc4ccccc43)c2)ccc1C#N
viability at 48 h, 1 µM [1]: 94%

Drug metabolism [4]: Metabolite_Detected
remaining at 1 h, 50 µM [5]: 59%
IC50 [6]: 1940 nM
IC50 [7]: 110 nM
inhibition (INH) ([8]; rat, microsomes, 0.25 h): Not Active
Drug metabolism [9]: Metabolite_Detected
IC50 [10]: 112 nM
IC50 [11]: 32300 nM
inhibition [2]: 88%
IC50 [3]: 90 nM
remaining at 1 h, 50 µM [12]: 59%
SMILES: N#Cc1ccc(C(=O)NCc2cccc(Cn3cnc4ccccc43)c2)cc1
viability at 48 h, 1 µM [1]: 100%

inhibition [2]: 99%
IC50 [3]: 477 nM
SMILES: O=C(NCc1cccc(Cn2cnc3ccccc32)c1)c1ccc(Cl)cc1
viability at 48 h, 1 µM [1]: 96%

Drug metabolism [4]: Metabolite_Detected
remaining at 1 h, 50 µM [5]: 32%
IC50 [16]: 14 nM
IC50 [17]: 43 nM
Ratio IC50 [18]: > 1
Kd [19]: 550 nM
IC50 [6]: 605 nM
IC50 [7]: 21 nM
IC50 [8]: 67700 nM
Drug metabolism [9]: Metabolite_Detected
Ratio IC50 [21]: > 1
Ratio IC50 [22]: > 1
inhibition [24]: Active
Ratio IC50 [25]: > 1
IC50 [10]: 12.7 nM
inhibition [26]: > 30%
IC50 [27]: 64 nM
Ratio IC50 [28]: > 1
IC50 [11]: 5460 nM
inhibition [2]: 96%
remaining at 1 h, 50 µM [12]: 32%
SMILES: O=C(NCc1cccc(Cn2cnc3ccccc32)c1)c1cc(Br)c[nH]1
inhibition (Mus musculus [13]): inactive
inhibition (Mus musculus [14]): Active
Activity (Monocyte [15]): Non-Toxic
Activity (Monocyte [20]): Non-Toxic
Activity (Monocyte [23]): Non-Toxic
viability at 48 h, 1 µM [1]: 85 to 100%

inhibition [2]: 0%
SMILES: O=C(CCN1CCOCC1)NCc1cccc(Cn2cnc3ccccc32)c1
viability at 48 h, 1 µM [1]: 100%

inhibition [2]: 83%
IC50 [3]: 407 nM
SMILES: O=C(NCc1cccc(Cn2cnc3ccccc32)c1)c1nc2ccccc2[nH]1
viability at 48 h, 1 µM [1]: 100%

inhibition [2]: 32%
SMILES: N#Cc1ccc(C(=O)NCc2cccc(Cn3cnc4ccccc43)c2)cc1F
viability at 48 h, 1 µM [1]: 100%

inhibition [2]: 88%
IC50 [3]: 327 nM
SMILES: Cc1ccc(C(=O)NCc2cccc(Cn3cnc4ccccc43)c2)cc1
viability at 48 h, 1 µM [1]: 94%
